Assay results published in ChEMBL document CHEMBL4177580, “New 5-HT1A, 5HT2A and 5HT2C receptor ligands containing a picolinic nucleus: Synthesis, in vitro and in vivo pharmacological evaluation” (Bioorg Med Chem, 2017).
Calls of active or inactive are those of the source. The rule behind the calls is not given here.

How the values were obtained:
Mus musculus [1] = assay: Antidepressant-like activity in Swiss albino mouse assessed as reduction in immobility time at 15 mg/kg, ip dosed 1 hr before test by forced swimming test; assay type: functional, organism-based
Outline: (§1)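 Male Swiss albino mice (18-24 g). The reference drug was diluted in saline and given ip (10 ml/kg) 1 h before testing. Each mouse swam for 6 min in a cylinder (25 cm high, 10 cm diameter) holding 10 cm of water at 23-25°C. Immobility was timed over the last 4 min. Data are mean ± SEM, analysed by one-way ANOVA with Dunnett's test.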

Mus musculus [2] = assay: Antidepressant-like activity in Swiss albino mouse assessed as reduction in immobility time at 20 mg/kg, ip dosed 1 hr before test by forced swimming test; assay type: functional, organism-based; outline: as §1
[3] = target: T1, 5-hydroxytryptamine receptor 1A (Rattus norvegicus, UniProt P19327); assay: Displacement of [3H]-8-OH-DPAT from serotonin 5-HT1A receptor in Sprague-Dawley rat brain cortex homogenates incubated for 30 mins by liquid scintillation spectrometry
T1 sequence (P19327 whole entry): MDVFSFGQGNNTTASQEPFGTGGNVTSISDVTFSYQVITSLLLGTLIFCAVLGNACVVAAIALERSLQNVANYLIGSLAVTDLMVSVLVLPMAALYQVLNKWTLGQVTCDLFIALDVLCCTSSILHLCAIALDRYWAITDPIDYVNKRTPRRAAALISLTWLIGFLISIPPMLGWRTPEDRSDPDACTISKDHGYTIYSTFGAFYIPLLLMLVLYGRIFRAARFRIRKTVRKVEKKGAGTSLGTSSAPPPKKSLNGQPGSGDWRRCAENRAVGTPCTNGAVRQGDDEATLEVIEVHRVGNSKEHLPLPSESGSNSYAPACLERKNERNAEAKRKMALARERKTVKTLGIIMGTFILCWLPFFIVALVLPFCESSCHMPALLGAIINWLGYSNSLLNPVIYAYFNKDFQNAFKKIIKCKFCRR

[4] = target: T2, 5-hydroxytryptamine receptor 2A (Rattus norvegicus, UniProt P14842); assay: Displacement of [3H]ketanserin from serotonin 5-HT2A receptor in Sprague-Dawley rat brain cortex homogenates incubated for 15 mins by liquid scintillation spectrometry
[5] = target: T3, 5-hydroxytryptamine receptor 2C (Rattus norvegicus, UniProt P08909); assay: Displacement of [3H]mesulergine from serotonin 5-HT2C receptor in Sprague-Dawley rat brain cortex homogenates incubated for 15 mins by liquid scintillation spectrometry
T3 sequence (P08909 whole entry): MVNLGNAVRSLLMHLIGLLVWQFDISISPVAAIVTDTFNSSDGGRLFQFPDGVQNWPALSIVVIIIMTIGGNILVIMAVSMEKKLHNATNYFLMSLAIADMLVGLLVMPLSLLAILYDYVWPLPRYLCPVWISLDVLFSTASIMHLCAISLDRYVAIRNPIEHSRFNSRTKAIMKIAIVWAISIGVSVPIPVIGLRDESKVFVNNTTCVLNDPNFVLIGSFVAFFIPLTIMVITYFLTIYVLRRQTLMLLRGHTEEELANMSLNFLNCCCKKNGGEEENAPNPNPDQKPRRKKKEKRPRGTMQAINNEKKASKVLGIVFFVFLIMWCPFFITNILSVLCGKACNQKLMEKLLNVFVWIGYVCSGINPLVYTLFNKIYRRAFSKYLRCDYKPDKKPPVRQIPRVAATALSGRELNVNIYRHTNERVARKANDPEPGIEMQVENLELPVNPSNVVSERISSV

[6] = target: T2, 5-hydroxytryptamine receptor 2A; assay: Antagonist activity at 5-HT2A receptor in Sprague-Dawley rat ielum assessed as reduction in 5-HT-evoked contraction; assay type: functional
Outline: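 Ileum segments from CO2-asphyxiated rats, longitudinal contractions recorded isotonically (0.5 g load) in 20 mL Krebs at 37°C gassed with 95% O2/5% CO2; 60 min equilibration, then three additions of 5-HT (10^-5 M) for stable control contractions. Compounds dissolved in DMSO (<0.01%), 10 min contact per concentration. IC50 (50% inhibition of 5-HT contraction) and Emax derived by curve fitting; mean (SEM).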

[7] = target: 5-hydroxytryptamine receptor 2A (Rattus norvegicus) (UniProt P14842); assay: Antagonist activity at 5-HT2A receptor in Sprague-Dawley rat ielum assessed as reduction in 5-HT-evoked contraction relative to control; assay type: functional
[8] = target: 5-hydroxytryptamine receptor 2A (Rattus norvegicus) (UniProt P14842); assay: Agonist activity at 5-HT2A receptor in Sprague-Dawley rat ileum assessed as induction of contraction; assay type: functional
[9] = target: 5-hydroxytryptamine receptor 2A (Rattus norvegicus) (UniProt P14842); assay: Antagonist activity at 5-HT2A receptor in Sprague-Dawley rat ielum assessed as reduction in 5-HT-evoked contraction at 10 uM
Mus musculus [10] = assay: Anxiolytic-like activity in Swiss albino mouse assessed as increase in time spent in open arms at 5 mg/kg measured for 5 mins test period by elevated plus maze test; assay type: functional, organism-based
Outline: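 Male Swiss albino mice (18-24 g) were tested in the elevated plus-maze by Lister's method. The reference drug was diluted in saline and given ip (10 ml/kg). Time in open arms was recorded. Results are mean ± SEM, analysed by one-way ANOVA and post hoc test, with the observer blind to treatment.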

[11] = target: 5-hydroxytryptamine receptor 2A (Rattus norvegicus) (UniProt P14842); conditions: Sprague-Dawley, 0.1 uM
[12] = target: 5-hydroxytryptamine receptor 2A (Rattus norvegicus) (UniProt P14842); conditions: Sprague-Dawley, 0.3 uM
Mus musculus [13] = assay: Induction of hypothermia in Swiss albino mouse assessed as reduction in body temperature at 5 mg/kg, ip measured after 60 mins post dose; assay type: functional, organism-based
Outline: (§2)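 Normothermic male Swiss albino mice. Rectal temperature was taken by thermistor thermometer over 180 min (60 min before to 120 min after injection). Initial temperature was the mean of the readings at 60 and 30 min predose. Later readings were at 30, 60, 90 and 120 min, with Δt = final − initial. Data are mean ± SEM, by two-way ANOVA with Bonferroni test.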

Mus musculus [14] = assay: Induction of hypothermia in Swiss albino mouse assessed as reduction in body temperature at 5 mg/kg, ip measured after 30 mins post dose; assay type: functional, organism-based; outline: as §2
Mus musculus [15] = assay: In-vivo 5-HT1A receptor agonist activity in Swiss albino mouse assessed as induction of lower lip retraction by measuring lower lip retraction score at 1 mg/kg, ip dosed 15 mins before test; assay type: functional, organism-based

T2 sequence (P14842 whole entry): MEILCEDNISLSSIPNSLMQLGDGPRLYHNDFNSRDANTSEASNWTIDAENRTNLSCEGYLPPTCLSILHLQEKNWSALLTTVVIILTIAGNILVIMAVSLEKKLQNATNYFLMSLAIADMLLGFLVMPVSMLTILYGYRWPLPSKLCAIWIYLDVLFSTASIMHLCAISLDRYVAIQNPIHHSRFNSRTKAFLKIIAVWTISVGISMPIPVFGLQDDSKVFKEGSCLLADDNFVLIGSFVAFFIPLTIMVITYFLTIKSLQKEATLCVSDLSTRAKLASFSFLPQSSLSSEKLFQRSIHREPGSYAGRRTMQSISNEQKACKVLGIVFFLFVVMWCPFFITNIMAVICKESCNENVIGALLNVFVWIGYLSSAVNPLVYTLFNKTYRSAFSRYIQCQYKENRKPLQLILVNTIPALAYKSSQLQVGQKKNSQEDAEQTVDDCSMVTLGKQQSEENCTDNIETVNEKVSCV
5-hydroxytryptamine receptor 2A (Rattus norvegicus), sequence (P14842 whole entry): as above

CNCCC(Oc1ccc(C(F)(F)F)cc1)c1ccccc1 (stereo not given)
Activity (Mus musculus [1]): Active | Activity (Mus musculus [2]): Active

N#Cc1ccccc1N1CCN(CCNC(=O)c2ccccn2)CC1
Ki [3]: 74.8 nM | Ki [4]: 616 nM | Ki [5]: > 10000 nM

O=C(NCCCN1CCN(c2ncccn2)CC1)c1ccccn1
Ki [3]: 500 nM | Ki [4]: 16.8 nM | Ki [5]: > 10000 nM | EC50 ([6]; read-out: EC50): 828 nM | Emax [7]: 32.1% | Activity [8]: inactive

CN1[C@@H]2CC[C@H]1C[C@@H](OC(=O)C(CO)c1ccccc1)C2 (stereo not given in full)
inhibition [9]: inactive

O=C(NCCN1CCN(c2ccc(F)cc2)CC1)c1ccccn1
Ki [3]: 82 nM | Ki [4]: 241 nM | Ki [5]: 79.4 nM

CCOc1ccccc1N1CCN(CCNC(=O)c2ccccn2)CC1
Ki [3]: 55.4 nM | Ki [4]: > 10000 nM | Ki [5]: > 10000 nM

O=C(NCCN1CCN(Cc2ccc3c(c2)OCO3)CC1)c1ccccn1
Ki [3]: > 10000 nM | Ki [4]: > 10000 nM | Ki [5]: 61.2 nM

O=C(NCCCN1CCN(c2cccc3ccccc23)CC1)c1ccccn1
Ki [3]: 44.1 nM | Ki [4]: 213 nM | Ki [5]: > 10000 nM

O=C1CC2(CCCC2)CC(=O)N1CCCCN1CCN(c2ncccn2)CC1
Activity (Mus musculus [10]): Active

O=C(NCCN1CCN(c2cccc(C(F)(F)F)c2)CC1)c1ccccn1
EC50 ([6]; read-out: EC50): 161 nM | Emax [7]: 48.4% | Activity [8]: inactive

O=C(c1ccc(F)cc1)C1CCN(CCn2c(=O)[nH]c3ccccc3c2=O)CC1
inhibition [11]: Active

COc1ccc(N2CCN(CCNC(=O)c3ccccn3)CC2)cc1
Ki [3]: 138 nM | Ki [4]: 9.33 nM | Ki [5]: > 10000 nM | EC50 [6]: Not Active

Cc1cccc(N2CCN(CCNC(=O)c3ccccn3)CC2)c1C
Ki [3]: 215 nM | Ki [4]: > 10000 nM | Ki [5]: > 10000 nM

N#Cc1ccccc1N1CCN(CCCNC(=O)c2ccccn2)CC1
Ki [3]: 108 nM | Ki [4]: > 10000 nM | Ki [5]: 128 nM

O=C(NCCCN1CCN(c2ccccn2)CC1)c1ccccn1
Ki [3]: 495 nM | Ki [4]: > 10000 nM | Ki [5]: 140 nM

O=C(NCCCN1CCN(C(c2ccccc2)c2ccc(Cl)cc2)CC1)c1ccccn1 (stereo not given)
Ki [3]: 443 nM | Ki [4]: 725 nM | Ki [5]: > 10000 nM

O=C(NCCCN1CCN(C(=O)c2ccco2)CC1)c1ccccn1
Ki [3]: > 10000 nM | Ki [5]: > 10000 nM | EC50 ([6]; read-out: EC50): 777 nM | Emax [7]: 53.1% | Activity [8]: inactive

O=C(NCCCN1CCN(C(c2ccc(F)cc2)c2ccc(F)cc2)CC1)c1ccccn1
EC50 ([6]; read-out: EC50): 2040 nM | Emax [7]: 68.4% | Activity [8]: inactive

COc1ccc(N2CCN(CCCNC(=O)c3ccccn3)CC2)cc1
Ki [3]: > 10000 nM | Ki [4]: > 10000 nM | Ki [5]: > 10000 nM

O=C(NCCN1CCN(c2ccccn2)CC1)c1ccccn1
Ki [3]: 32.7 nM | Ki [4]: > 10000 nM | Ki [5]: > 10000 nM

O=C(NCCCN1CCN(c2cccc(Cl)c2)CC1)c1ccccn1
Ki [3]: 59.5 nM | Ki [4]: 80.7 nM | Ki [5]: 101 nM

O=C(NCCCN1CCN(c2ccccc2)CC1)c1ccccn1
Ki [3]: 104 nM | Ki [4]: 277 nM | Ki [5]: 111 nM

O=C(NCCCN1CCN(c2ccccc2Cl)CC1)c1ccccn1
Ki [3]: 71.6 nM | Ki [4]: 763 nM | Ki [5]: 1050 nM

O=C(NCCCN1CCN(Cc2ccc3c(c2)OCO3)CC1)c1ccccn1
Ki [3]: > 10000 nM | Ki [5]: > 10000 nM | EC50 ([6]; read-out: EC50): 6480 nM | Emax [7]: 75.5% | Activity [8]: inactive

Cc1ccc(N(CC2=NCCN2)c2cccc(O)c2)cc1
inhibition [9]: inactive

O=C(NCCCN1CCN(c2ccc(Cl)c(Cl)c2)CC1)c1ccccn1
Ki [3]: 181 nM | Ki [4]: 90.4 nM | Ki [5]: 9.57 nM | EC50 ([6]; read-out: EC50): 770 nM | Emax [7]: 26.7% | Activity [8]: inactive

O=C(NCCN1CCN(C(c2ccc(F)cc2)c2ccc(F)cc2)CC1)c1ccccn1
Ki [3]: > 10000 nM

Cc1cccc(N2CCN(CCCNC(=O)c3ccccn3)CC2)c1C
Ki [3]: 88.7 nM | Ki [4]: > 10000 nM | Ki [5]: 105 nM

O=C(NCCN1CCN(c2ccccc2)CC1)c1ccccn1
Ki [3]: 161 nM | Ki [4]: 53.2 nM | Ki [5]: > 10000 nM | EC50 [6]: Not Active

O=C(NCCCN1CCN(c2cccc(C(F)(F)F)c2)CC1)c1ccccn1
Ki [3]: 17.9 nM | Ki [4]: > 10000 nM | Ki [5]: > 10000 nM

O=C(NCCN1CCN(c2cccc3ccccc23)CC1)c1ccccn1
Ki [3]: 20.8 nM | Ki [4]: 91.1 nM | Ki [5]: 116 nM

O=C(NCCN1CCN(C(=O)c2ccco2)CC1)c1ccccn1
Ki [3]: > 10000 nM | Ki [4]: > 10000 nM | Ki [5]: > 10000 nM

O=C(NCCCN1CCN(c2ccccc2F)CC1)c1ccccn1
Ki [3]: 230 nM | Ki [4]: 327 nM | Ki [5]: > 10000 nM

COc1ccccc1N1CCN(CCNC(=O)c2ccccn2)CC1
Ki [3]: 599 nM | Ki [4]: 0.0224 nM | Ki [5]: > 10000 nM | EC50 ([6]; read-out: EC50): 4250 nM | Emax [7]: 33.7% | Activity [8]: inactive

O=C(NCCN1CCN(C(c2ccccc2)c2ccc(Cl)cc2)CC1)c1ccccn1 (stereo not given)
Ki [3]: 540 nM | Ki [4]: 504 nM | Ki [5]: 49.8 nM

O=C(NCCN1CCN(c2ccccc2Cl)CC1)c1ccccn1
Ki [3]: 412 nM | Ki [4]: > 10000 nM | Ki [5]: 268 nM

NC1=N[C@H](O)[C@H]2[C@H]3O[C@]4(O)O[C@@H]([C@H](O)[C@@]2(N1)[C@@H]4O)[C@]3(O)CO
inhibition [12]: inactive

CCN(CC)C1CCc2cccc(O)c2C1 (stereo not given)
Ki [3]: 0.8 nM | Activity (Mus musculus [13]): Active | Activity (Mus musculus [14]): Active | Activity (Mus musculus [15]): Active

O=C(NCCCN1CCN(c2ccc(Cl)cc2)CC1)c1ccccn1
Ki [3]: 68 nM | Ki [4]: 371 nM | Ki [5]: 39.7 nM

CCOc1ccccc1N1CCN(CCCNC(=O)c2ccccn2)CC1
Ki [3]: 85.6 nM | Ki [4]: 119 nM | Ki [5]: 80 nM

O=C(NCCN1CCN(c2ccccc2F)CC1)c1ccccn1
Ki [3]: 158 nM | Ki [4]: > 10000 nM | Ki [5]: > 10000 nM

O=C(NCCN1CCN(c2cccc(Cl)c2)CC1)c1ccccn1
Ki [3]: 267 nM | Ki [4]: 309 nM | Ki [5]: 90.9 nM

COc1ccccc1N1CCN(CCCNC(=O)c2ccccn2)CC1
Ki [3]: 40.1 nM | Ki [4]: > 10000 nM | Ki [5]: 128 nM

O=C(NCCCN1CCN(c2ccc(F)cc2)CC1)c1ccccn1
Ki [3]: > 10000 nM | Ki [4]: 161 nM | Ki [5]: 11.7 nM
